# According to ChEMBL document CHEMBL1135620, “Cyclosporins: structure-activity relationships for the inhibition of the human FPR1 formylpeptide receptor” (J Med Chem, 2002):
# Molecular target: T1, fMet-Leu-Phe receptor (Homo sapiens) (UniProt P21462)
# T1 sequence (whole entry): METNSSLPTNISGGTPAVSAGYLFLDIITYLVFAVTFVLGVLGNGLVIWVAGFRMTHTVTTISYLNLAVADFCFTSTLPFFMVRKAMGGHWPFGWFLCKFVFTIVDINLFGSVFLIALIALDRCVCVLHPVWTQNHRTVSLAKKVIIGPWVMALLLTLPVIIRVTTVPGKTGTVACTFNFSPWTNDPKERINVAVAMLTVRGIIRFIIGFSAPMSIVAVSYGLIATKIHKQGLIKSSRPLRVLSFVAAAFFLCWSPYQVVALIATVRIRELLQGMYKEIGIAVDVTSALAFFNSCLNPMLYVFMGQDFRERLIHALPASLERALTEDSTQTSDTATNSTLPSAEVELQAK
# Test: Inhibitory activity against Human formylpeptide receptor (FPR) of human leukemia HL-60 cells
# Format: cell-based
# Outline: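 HL-60 cells differentiated 48 h with 0.2 mM dibutyryl cAMP, washed, then treated with 5 μM cytochalasin B (5–10 min, 37 °C). Stimulated 10 min with 30 nM f-MLF. N-acetyl-β-D-glucosaminidase release read at 410 nm on p-nitrophenyl substrate after spontaneous-release subtraction. Duplicate wells; IC20/IC50 as mean ± SD of independent experiments.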
row,SMILES,IC20
1,CC/C=C/C[C@@H](C)[C@@H](O)[C@H]1C(=O)N[C@@H](CC)C(=O)N(C)CC(=O)N(C)[C@@H](Cc2ccccc2)C(=O)N[C@H](C(C)C)C(=O)N(C)[C@H](CC(C)C)C(=O)N[C@@H](C)C(=O)N[C@H](C)C(=O)N(C)[C@@H](CC(C)C)C(=O)N(C)[C@@H](CC(C)C)C(=O)N(C)[C@@H](C(C)C)C(=O)N1C,4000 nM
2,C/C=C/C[C@@H](C)[C@@H](O)[C@H]1C(=O)N[C@@H](CC)C(=O)N(C)CC(=O)N(C)[C@H](CC(C)C)C(=O)N[C@H](C(C)C)C(=O)N(C)[C@H](CC(C)C)C(=O)N[C@@H](C)C(=O)N[C@H](C)C(=O)N(C)[C@@H](CC(C)C)C(=O)N(C)[C@@H](CC(C)C)C(=O)N(C)[C@@H](C)C(=O)N1C,310 nM
3,CCC[C@@H]1NC(=O)[C@H](CC(C)C)N(C)C(=O)[C@H](C(C)C)N(C)C(=O)[C@H](CC(C)C)N(C)C(=O)[C@H](CC(C)C)N(C)C(=O)[C@@H](C)NC(=O)[C@H](C)NC(=O)[C@@H](CC(C)C)N(C)C(=O)[C@H](C(C)C)NC(=O)[C@@H](CC(C)C)N(C)C(=O)CN(C)C1=O,7600 nM
4,C/C=C/C[C@@H](C)[C@@H](O)[C@H]1C(=O)N[C@@H]([C@@H](C)O)C(=O)N(C)CC(=O)N(C)[C@H](CC(C)C)C(=O)N[C@@H]([C@@H](C)CC)C(=O)N(C)[C@H](CC(C)C)C(=O)N[C@@H](C)C(=O)N[C@](O)(C(C)C)C(=O)N(C)[C@@H](CC(C)C)C(=O)N[C@@H](CC(C)C)C(=O)N(C)[C@@H](C(C)C)C(=O)N1C,290 nM
5,CC[C@@H]1NC(=O)[C@H]([C@H](O)[C@H](C)C/C=C/CO)N(C)C(=O)[C@H](C(C)C)N(C)C(=O)[C@H](CC(C)C)N(C)C(=O)[C@H](CC(C)C)N(C)C(=O)[C@@H](C)NC(=O)[C@H](C)NC(=O)[C@@H](CC(C)C)N(C)C(=O)[C@@H](C(C)C)NC(=O)[C@@H](CC(C)C)N(C)C(=O)CN(C)C1=O,> 10000 nM
6,CC/C=C/C[C@@H](C)[C@@H](O)[C@H]1C(=O)N[C@@H](CC)C(=O)N(C)[C@@H](Cc2ccccc2)C(=O)N(C)[C@H](CC(C)C)C(=O)N[C@H](C(C)C)C(=O)N(C)[C@H](CC(C)C)C(=O)N[C@@H](C)C(=O)N[C@H](C)C(=O)N(C)[C@@H](CC(C)C)C(=O)N(C)[C@@H](CC(C)C)C(=O)N(C)[C@@H](C(C)C)C(=O)N1C,> 10000 nM
7,CC/C=C/C[C@@H](C)[C@@H](O)[C@H]1C(=O)N[C@@H](CC)C(=O)N(C)CC(=O)N(C)[C@@H](CC(C)(C)O)C(=O)N[C@H](C(C)C)C(=O)N(C)[C@H](CC(C)C)C(=O)N[C@@H](C)C(=O)N[C@H](C)C(=O)N(C)[C@@H](CC(C)C)C(=O)N(C)[C@@H](CC(C)C)C(=O)N(C)[C@@H](C(C)C)C(=O)N1C,1700 nM
8,C/C=C/C[C@@H](C)[C@@H](O)[C@H]1C(=O)N[C@@H]([C@@H](C)O)C(=O)N(C)CC(=O)N(C)[C@H](CC(C)C)C(=O)N[C@@H](CC(C)C)C(=O)N(C)[C@H](CC(C)C)C(=O)N[C@@H](C)C(=O)N[C@](O)(C(C)C)C(=O)N(C)[C@@H](CC(C)C)C(=O)N[C@@H](CC(C)C)C(=O)N(C)[C@@H](C(C)C)C(=O)N1C,200 nM
9,CC[C@@H]1NC(=O)[C@H](CC2CCCCC2)N(C)C(=O)[C@H](C(C)C)N(C)C(=O)[C@H](CC(C)C)N(C)C(=O)[C@H](CC(C)C)N(C)C(=O)[C@@H](C)NC(=O)[C@H](C)NC(=O)[C@@H](CC(C)C)N(C)C(=O)[C@@H](C(C)C)NC(=O)[C@@H](CC(C)C)N(C)C(=O)CN(C)C1=O,1690 nM
10,CC[C@@H]1NC(=O)[C@H](C2CCCCC2C)N(C)C(=O)[C@H](C(C)C)N(C)C(=O)[C@H](CC(C)C)N(C)C(=O)[C@H](CC(C)C)N(C)C(=O)[C@@H](C)NC(=O)[C@@H](C)NC(=O)[C@@H](CC(C)C)N(C)C(=O)[C@@H](C(C)C)NC(=O)[C@@H](CC(C)C)N(C)C(=O)CN(C)C1=O (stereo partly specified),> 10000 nM
11,C/C=C/C[C@@H](C)[C@@H](O)[C@H]1C(=O)N[C@@H](CC)C(=O)N(C)CC(=O)N(C)[C@H](CC(C)C)C(=O)N[C@H](C(C)C)C(=O)N(C)[C@H](CC(C)C)C(=O)N[C@@H](C)C(=O)N[C@H](C)C(=O)N[C@@H](CC(C)C)C(=O)N(C)[C@@H](CC(C)C)C(=O)N(C)[C@@H](C(C)C)C(=O)N1C,530 nM
12,C/C=C/C[C@@H](C)[C@@H](O)[C@H]1C(=O)N[C@@H](C)C(=O)N(C)CC(=O)N(C)[C@H](CC(C)C)C(=O)N[C@H](C(C)C)C(=O)N(C)[C@H](CC(C)C)C(=O)N[C@@H](C)C(=O)N[C@H](C)C(=O)N(C)[C@@H](CC(C)C)C(=O)N[C@@H](CC(C)C)C(=O)N(C)[C@@H](C(C)C)C(=O)N1C,200 nM
13,CC(C)C[C@@H]1NC(=O)[C@@H](CC(C)C)N(C)C(=O)CN(C)C(=O)[C@H]([C@@H](C)O)NC(=O)[C@H]([C@H](O)[C@H](C)C/C=C/CO)N(C)C(=O)[C@H](C(C)C)N(C)C(=O)[C@H](CC(C)C)NC(=O)[C@H](CC(C)C)N(C)C(=O)[C@@](O)(C(C)C)NC(=O)[C@H](C)NC(=O)[C@@H](CC(C)C)N(C)C1=O,470 nM

# Results, then the compound that gave them:
row,IC20,SMILES
1,1440 nM,CC/C=C/C[C@@H](C)[C@@H](O)[C@H]1C(=O)N[C@@H](CC)C(=O)N(C)CC(=O)N(C)[C@@H](C(C)C)C(=O)N[C@H](C(C)C)C(=O)N(C)[C@H](CC(C)C)C(=O)N[C@@H](C)C(=O)N[C@H](C)C(=O)N(C)[C@@H](CC(C)C)C(=O)N(C)[C@@H](CC(C)C)C(=O)N(C)[C@@H](C(C)C)C(=O)N1C
2,3900 nM,CC/C=C/C[C@@H](C)[C@@H](O)[C@H]1C(=O)N[C@@H](C(C)C)C(=O)N(C)CC(=O)N(C)[C@H](CC(C)C)C(=O)N[C@H](C(C)C)C(=O)N(C)[C@H](CC(C)C)C(=O)N[C@@H](C)C(=O)N[C@H](C)C(=O)N(C)[C@@H](CC(C)C)C(=O)N(C)[C@@H](CC(C)C)C(=O)N(C)[C@@H](C(C)C)C(=O)N1C
3,4200 nM,CC(C)C[C@@H]1C(=O)N[C@@H](C(C)C)C(=O)N(C)[C@H](CC(C)C)C(=O)N[C@@H](C)C(=O)N[C@H](C)C(=O)N(C)[C@@H](CC(C)C)C(=O)N(C)[C@@H](CC(C)C)C(=O)N(C)[C@@H](C(C)C)C(=O)N(C)[C@@H](CC(C)C)C(=O)N[C@@H](C(C)C)C(=O)N(C)CC(=O)N1C
4,8100 nM,C/C=C/C[C@@H](C)[C@@H](O)[C@H]1C(=O)N[C@@H](CCC)C(=O)N(C)CC(=O)N(C)[C@H](CC(C)C)C(=O)N[C@H](C(C)C)C(=O)N[C@@H](CC(C)C)C(=O)N[C@@H](C)C(=O)N[C@H](C)C(=O)N(C)[C@@H](CC(C)C)C(=O)N(C)[C@@H](CC(C)C)C(=O)N(C)[C@@H](C(C)C)C(=O)N1C
5,6400 nM,C/C=C/C[C@@H](C)[C@@H](O)[C@H]1C(=O)N[C@@H]([C@@H](C)O)C(=O)N(C)CC(=O)N(C)[C@H](CC(C)C)C(=O)N[C@H](C(C)C)C(=O)N(C)[C@H](CC(C)C)C(=O)N[C@@H](C)C(=O)N[C@H](C)C(=O)N(C)[C@@H](CC(C)C)C(=O)N(C)[C@@H](CC(C)C)C(=O)N[C@@H](C(C)C)C(=O)N1C
6,> 10000 nM,C/C=C/C[C@@H](C)[C@@H](O)[C@H]1C(=O)N[C@@H](CC)C(=O)N(C)CC(=O)N[C@@H](CC(C)C)C(=O)N[C@H](C(C)C)C(=O)N(C)[C@H](CC(C)C)C(=O)N[C@@H](C)C(=O)N[C@H](C)C(=O)N(C)[C@@H](CC(C)C)C(=O)N(C)[C@@H](CC(C)C)C(=O)N(C)[C@@H](C(C)C)C(=O)N1C
7,2900 nM,C/C=C/C[C@@H](C)[C@@H](O)[C@H]1C(=O)N[C@@H](CC)C(=O)N(C)CC(=O)N(C)[C@H](CC(C)C)C(=O)N[C@H](C(C)C)C(=O)N(C)[C@H](CC(C)C)C(=O)N[C@@H](C)C(=O)N[C@H](C)C(=O)N(C)[C@@H](CC(C)C)C(=O)N(C)[C@@H](CC(C)C)C(=O)N(C)[C@@H]([C@@H](C)CC)C(=O)N1C
8,2800 nM,C/C=C/C[C@@H](C)[C@@H](O)[C@H]1C(=O)N[C@@H](CC)C(=O)N(C)CC(=O)N[C@@H]([C@@H](C)CC)C(=O)N[C@H](C(C)C)C(=O)N(C)[C@H](CC(C)C)C(=O)N[C@@H](C)C(=O)N[C@H](C)C(=O)N(C)[C@@H](CC(C)C)C(=O)N(C)[C@@H](CC(C)C)C(=O)N(C)[C@@H](C(C)C)C(=O)N1C
9,2200 nM,CC/C=C/C[C@@H](C)[C@@H](O)[C@H]1C(=O)N[C@@H]([C@@H](C)O)C(=O)N(C)CC(=O)N(C)[C@H](CC(C)C)C(=O)N[C@H](C(C)C)C(=O)N(C)[C@H](CC(C)C)C(=O)N[C@@H](C)C(=O)N[C@H](C)C(=O)N(C)[C@@H](CC(C)C)C(=O)N(C)[C@@H](CC(C)C)C(=O)N(C)[C@@H](C(C)C)C(=O)N1C
10,500 nM,CC/C=C/C[C@@H](C)[C@@H](O)[C@H]1C(=O)N[C@@H](CC)C(=O)N(C)CC(=O)N(C)[C@H](CC(C)C)C(=O)N[C@H](C(C)C)C(=O)N(C)[C@H](CC(C)C)C(=O)N[C@@H](C)C(=O)N[C@H](CCCCN)C(=O)N(C)[C@@H](CC(C)C)C(=O)N(C)[C@@H](CC(C)C)C(=O)N(C)[C@@H](C(C)C)C(=O)N1C
11,660 nM,C/C=C/C[C@@H](C)[C@@H](O)[C@H]1C(=O)N[C@@H](CCC)C(=O)N(C)CC(=O)N(C)[C@H](CC(C)C)C(=O)N[C@H](C(C)C)C(=O)N(C)[C@H](CC(C)C)C(=O)N[C@@H](C)C(=O)N[C@H](C)C(=O)N(C)[C@@H](CC(C)C)C(=O)N[C@@H](CC(C)C)C(=O)N(C)[C@@H](C(C)C)C(=O)N1C
12,1400 nM,C/C=C/C[C@@H](C)[C@@H](O)[C@H]1C(=O)N[C@@H](C(C)C)C(=O)N(C)CC(=O)N(C)[C@H](CC(C)C)C(=O)N[C@H](C(C)C)C(=O)N(C)[C@H](CC(C)C)C(=O)N[C@@H](C)C(=O)N[C@H](C)C(=O)N(C)[C@@H](CC(C)C)C(=O)N[C@@H](CC(C)C)C(=O)N(C)[C@@H](C(C)C)C(=O)N1C
13,1900 nM,C/C=C/C[C@@H](C)[C@@H](O)[C@H]1C(=O)N[C@@H](CC)C(=O)NCC(=O)N(C)[C@H](CC(C)C)C(=O)N[C@H](C(C)C)C(=O)N(C)[C@H](CC(C)C)C(=O)N[C@@H](C)C(=O)N[C@H](CO)C(=O)N(C)[C@@H](CC(C)C)C(=O)N(C)[C@@H](CC(C)C)C(=O)N(C)[C@@H](C(C)C)C(=O)N1C
